Legend:
[1] = Cytotoxicity by neutral red assay in HFF; assay type: cell-based; conditions: human, human foreskin fibroblasts (HFF)
[2] = Visual cytotoxicity in uninfected HFF's used in plaque reduction assays; assay type: cell-based; conditions: human, uninfected human foreskin fibroblasts (HFF)
[3] = Pharmacokinetics after IV bolus dosing of prodrug; assay type: in vivo; conditions: mice, IV 24.6 mg/kg prodrug
[4] = Stability of prodrug / conversion to cyclopropavir in mouse whole blood; assay type: in vitro ADME; conditions: for First order rate constant of conversion to cyclopropavir (5) / half live of conversion to cyclopropavir (5): 50 μM
Method in brief: (§1)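 Blood was drawn by cardiac puncture from anaesthetised male Swiss-Webster mice into EDTA(K3) and iced; plasma was spun 10 min at 1100 × G, 4°C. Blood or plasma was spiked from a DMSO stock to a 50 μM final and held at 0°C (ice water) or 37°C. A no-incubation control was processed straight after spiking. Timed aliquots were frozen (blood first spun 2200 × G, 5 min, 4°C). Prodrug and parent were measured by HPLC, UV.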

[5] = Kinetics of hydrolysis at pH 7.0; assay type: physicochemical; conditions: phosphate buffer
[6] = Stability of prodrug / conversion to cyclopropavir in mouse plasma; assay type: in vitro ADME; conditions: for First order rate constant of conversion to cyclopropavir (5) / half live of conversion to cyclopropavir (5): 50 μM
Method in brief: as §1

[7] = pH 7.08, 37 °C; cited from earlier work
[8] = analyte prodrug (6), two compartments model

## Nc1nc2c(ncn2/C=C2/CC2(CO)CO)c(=O)[nH]1 [Cyclopropavir (5)]
[1]
  CC50: > 380 µM
[2]
  CC50: > 100 µM

## CC(C)[C@H](N)C(=O)OCC1(CO)C/C1=C/n1cnc2c(=O)[nH]c(N)nc21.Cl (mixture of isomers) [Valcyclopropavir (6), (Z)-9-{[2-Hydroxymethyl-2-(L-valyloxymethyl)cyclopropylidene]methyl}guanine Hydrochloride]
[3]; [8]
  Rate constant of distribution phase, α: 0.25 min.^−1
  Rate constant of elimination phase, β: 0.00263 min.^−1
  Volume of main compartment, V: 0.0753 L/kg
[3]; male, Swiss-Webster, mouse, plasma, iv, 24.6 mg/kg, Area under the curve, AUC, analyte prodrug (6), single compartment first order elimination model
  AUC: 1020 ng·h/mL
[3]; male, Swiss-Webster, mouse, plasma, iv, 24.6 mg/kg, Clearance (Cl), analyte prodrug (6), single compartment first order elimination model
  clearance: 402 mL/min
[3]; male, Swiss-Webster, mouse, plasma, iv, 24.6 mg/kg, Half-life, T1/2, analyte prodrug (6), single compartment first order elimination model
  half-life: 2.68 h
[1]
  CC50: > 300 µM
[4]; male, Swiss-Webster, mouse, whole blood
  half-life at 50 μM: 22 h
[4]; mouse whole blood, 0°C
  First order rate constant of conversion to cyclopropavir (5): 0.0005 min.^−1
  half live of conversion to cyclopropavir (5): 1310 min
[4]; mouse whole blood, 37°C
  First order rate constant of conversion to cyclopropavir (5): 0.0087 min.^−1
  half live of conversion to cyclopropavir (5): 80 min
[4]; mouse whole blood, processed immediately after spiking
  conversion of valcyclopropavir (6) to cyclopropavir (5), no incubation: 9.0%
[5]
  half-life at 2.25 mM: 22.5 h
[6]; 0°C
  First order rate constant of conversion to cyclopropavir (5): 0.0010 min.^−1
  half live of conversion to cyclopropavir (5): 727 min
[6]; 37°C
  First order rate constant of conversion to cyclopropavir (5): 0.0172 min.^−1
  half live of conversion to cyclopropavir (5): 40.4 min
[6]; processed immediately after spiking
  conversion of valcyclopropavir (6) to cyclopropavir (5), no incubation: 3.7%
[2]
  CC50: > 100 µM

## CC(C)[C@H](N)C(=O)OCC(CO)OCn1cnc2c(=O)nc(N)[nH]c21 (stereo partly shown) [valganciclovir (2)]
[7]
  half-life of hydrolysis: 11 h

## Nc1nc(O)c2ncn(COC(CO)CO)c2n1 [Ganciclovir, reference compound]
[1]
  CC50: > 100 µM
[2]
  CC50: > 100 µM

Source: paper PMC2931272 (Antiviral chemistry & chemotherapy, 2009)
